pKd: −log10 of the molar value. Calls of active or inactive are those of the source. No cut-off for these calls is given here.
How the values were obtained:
[1] = test system: Nucleoside diphosphate kinase B (Homo sapiens), P22392 [F60A]; experiment: Binding affinity to NM23-H2 F60A mutant (unknown origin) up to 50 uM by SPR analysis
[2] = target: T1, Nucleoside diphosphate kinase B (Homo sapiens, UniProt P22392); experiment: Binding affinity to NM23-H2 (unknown origin) by SPR analysis
[3] = target: Nucleoside diphosphate kinase B (Homo sapiens, UniProt P22392, D54A); experiment: Binding affinity to N-terminal NT-647-NHS labeled NM23-H2 D54A mutant (unknown origin) after 30 mins by MST analysis
Nucleoside diphosphate kinase B (Homo sapiens, UniProt P22392, D54A), sequence (P22392 whole entry D54A): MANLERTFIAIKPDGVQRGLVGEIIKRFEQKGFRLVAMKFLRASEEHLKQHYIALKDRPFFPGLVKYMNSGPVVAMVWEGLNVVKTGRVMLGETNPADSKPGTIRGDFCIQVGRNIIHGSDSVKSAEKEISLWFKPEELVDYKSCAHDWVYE

[4] = target: Nucleoside diphosphate kinase B (Homo sapiens, UniProt P22392, H118F); experiment: Binding affinity to N-terminal NT-647-NHS labeled NM23-H2 H118F mutant (unknown origin) after 30 mins by MST analysis
Nucleoside diphosphate kinase B (Homo sapiens, UniProt P22392, H118F), sequence (P22392 whole entry H118F): as the sequence (P22392 whole entry D54A) above, with A54D, H118F counted along it

[5] = Binding affinity to N-terminal NT-647-NHS labeled NM23-H2 D121A mutant (unknown origin) after 30 mins by MST analysis; set-up: species or system Homo sapiens
[6] = Binding affinity to 5'-FAM/3'-TAMRA labeled Pu22 c-myc G-quadruplex DNA (unknown origin) assessed as increase in melting temperature at 1 uM by FRET assay
[7] = Binding affinity to Htg21 telomeric G-quadruplex DNA (unknown origin) at 40 uM after 30 mins by SPR analysis
SiHa [8] = experiment: Effect on NM23-H2 mRNA level in human SiHa cells up to 2 uM after 9 hrs by RT-PCR analysis; format: functional, cell-based
Outline: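 SiHa cells treated with 0, 0.5, 1.0 or 2.0 μM for 9 h. TRIzol RNA (1.5 μg) reverse-transcribed with M-MLV and oligo(dT) for 1 h at 42 °C. Semiquantitative PCR run for 30 cycles (58 °C annealing) and products resolved on 1.5% agarose. Band intensity normalized to β-actin, with untreated sample set at 100%; three repeats.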

[9] = target: T1, Nucleoside diphosphate kinase B; experiment: Binding affinity to NM23-H2 in human SiHa cells assessed as disruption of protein interaction with c-myc G-quadruplex DNA by measuring decrease in c-MYC protein expresson at 1 to 2 uM after 48 hrs by Western blot analysis; format: cell-based
Outline: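 SiHa cells treated 48 h; lysates (30 μg) on 10% SDS-PAGE, nitrocellulose, anti-c-MYC overnight at 4 °C, HRP secondary, chemiluminescence; β-actin internal control; three repeats.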

SiHa [10] = experiment: Induction of apoptosis in human SiHa cells assessed as early apoptotic cells at 0.5 uM after 48 hrs by Annexin V-FITC/propidium iodide based flow cytometric analysis (reference value: 1.4 %); format: functional
SiHa [11] = experiment: Induction of apoptosis in human SiHa cells assessed as early apoptotic cells at 2 uM after 48 hrs by Annexin V-FITC/propidium iodide based flow cytometric analysis (reference value: 1.4 %); format: functional
SiHa [12] = experiment: Induction of apoptosis in human SiHa cells assessed as late apoptotic cells at 0.5 uM after 48 hrs by Annexin V-FITC/propidium iodide based flow cytometric analysis (reference value: 0.7 %); format: functional
SiHa [13] = experiment: Induction of apoptosis in human SiHa cells assessed as increase in cleaved caspase-3 level after 48 hrs by Western blot analysis; format: functional, cell-based
Outline: (§1)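 SiHa cells treated with 0, 0.5, 1.0 or 2.0 μM for 48 h and lysed for total protein. Caspase-3, cleaved caspase-3, PARP and cleaved PARP detected by Western blot (30 μg protein, 10% SDS-PAGE, HRP chemiluminescence). Bands quantified by densitometry; at least three experiments.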

SiHa [14] = experiment: Induction of apoptosis in human SiHa cells assessed as increase in cleaved PARP level after 48 hrs by Western blot analysis; format: functional, cell-based; outline: as §1
SiHa [15] = experiment: Down regulation of CDK4 expression in human SiHa cells at 0.5 to 2 uM after 24 to 48 hrs by Western blot analysis; format: functional, cell-based
Outline: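 SiHa cells (2.0 × 10^5) treated with compound at various concentrations for 24 or 48 h, then lysed at 4 °C. Protein measured by BCA; 30 μg run on 10% SDS-PAGE and transferred to nitrocellulose. Membranes blocked in 5% milk, probed with primary antibodies overnight at 4 °C, then HRP secondary for 2 h, and detected by chemiluminescence. Bands quantified by densitometry; at least three experiments.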

SiHa [16] = experiment: Cell cycle arrest in human SiHa cells assessed as accumulation at G0/G1 phase at 2 uM after 6 hrs by propidium iodide staining based flow cytometry (reference value: 48 %); format: functional
Outline: (§2)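 SiHa cells plated 24 h, treated at 2 μM for 3–48 h; fixed in ice-cold 70% ethanol overnight, RNase A 20 μg/mL 37 °C 30 min, PI-stained, flow cytometry at 488 nm; phase percentages quantified; at least three experiments.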

SiHa [17] = experiment: Cell cycle arrest in human SiHa cells assessed as accumulation at G0/G1 phase at 2 uM after 12 hrs by propidium iodide staining based flow cytometry (reference value: 48 %); format: functional; outline: as §2
SiHa [18] = experiment: Cell cycle arrest in human SiHa cells assessed as accumulation at G2/M phase at 2 uM after 12 hrs by propidium iodide staining based flow cytometry (reference value: 39 %); format: functional; outline: as §2
SiHa [19] = experiment: Cell cycle arrest in human SiHa cells assessed as accumulation at S phase at 2 uM after 24 hrs by propidium iodide staining based flow cytometry (reference value: 13 %); format: functional
Outline: (§3)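 SiHa cells (2.0 × 10^5 per well) plated 24 h, then exposed to 2 μM compound or left untreated for 3, 6, 9, 12, 24, 36 or 48 h. Cells washed in PBS, fixed overnight in ice-cold 70% ethanol, treated with 20 μg/mL RNase A for 30 min at 37 °C, stained with PI, and read by flow cytometry at 488 nm. Phase percentages compared with untreated control; at least three experiments.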

SiHa [20] = experiment: Cell cycle arrest in human SiHa cells assessed as accumulation at G2/M phase at 2 uM after 36 hrs by propidium iodide staining based flow cytometry (reference value: 39 %); format: functional; outline: as §3
SiHa [21] = experiment: Antitumor activity against human SiHa cells xenografted in BALB/C nude mouse assessed as tumor growth inhibition at 2.5 to 5 mg/kg, ip administered daily; format: functional, organism-based; settings: TDE = time-dependent effect
Outline: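 SiHa cells implanted in the right armpit of BALB/C-nu/nu mice. At a tumour size of about 50 mm3, mice were randomised (n = 8/group) to vehicle, 2.5 or 5.0 mg/kg compound, or doxorubicin 1.0 mg/kg, given ip daily for 3 weeks. Tumour volume was followed, then tumours were excised and weighed and body weight recorded. Mean ± SEM, t test against vehicle.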

Mus musculus [22] = experiment: Toxicity in BALB/C nude mouse xenografted with human SiHa cells assessed as change in body weight at 2.5 to 5 mg/kg, ip administered daily after 3 weeks; format: organism-based; settings: in vivo, 504 h
Outline: (§4)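 SiHa cells implanted in the right armpit of BALB/c nu/nu mice. At approximately 50 mm3, mice randomized (n = 8/group) to vehicle, compound 2.5 or 5.0 mg/kg, or doxorubicin 1.0 mg/kg, given ip daily for 3 weeks. Body weight and signs of pain, distress or discomfort monitored; tumors excised and weighed. Data given as mean ± SEM, t test against vehicle.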

Mus musculus [23] = experiment: Toxicity in BALB/C nude mouse xenografted with human SiHa cells assessed as distress at 2.5 to 5 mg/kg, ip administered daily after 3 weeks; format: organism-based; settings: in vivo, 504 h; outline: as §4

T1 sequence (P22392 whole entry): as the sequence (P22392 whole entry D54A) above, with A54D counted along it
Nucleoside diphosphate kinase B (Homo sapiens), P22392 [F60A], sequence (P22392 whole entry F60A): as the sequence (P22392 whole entry D54A) above, with A54D, F60A counted along it

Activity [1]: inactive
pKd [2]: 5.51
pKd [3]: 5.34
pKd [4]: 5.11
pKd [5]: 4.03
Activity [6]: inactive
Activity [7]: inactive
Activity [9]: Active
Compound: CN(C)CCCNc1cc2nc3n(c(=O)c2cc1F)CC/C3=C\c1ccc(OCc2ccccc2)cc1O
Activity (SiHa [8]): inactive
Activity (SiHa [10]): 11.8%
Activity (SiHa [11]): 4.8%
Activity (SiHa [12]): 5.1%
Activity (SiHa [13]): Dose-dependent effect
Activity (SiHa [14]): Dose-dependent effect
Activity (SiHa [15]): Active
Activity (SiHa [16]): 62%
Activity (SiHa [17]): 54%
Activity (SiHa [18]): 27%
Activity (SiHa [19]): 6%
Activity (SiHa [20]): 0%
TGI (SiHa [21]): Tde
Activity (Mus musculus [22]): Non-Toxic
Activity (Mus musculus [23]): Non-Toxic

Reference: ChEMBL document CHEMBL4017489, “Design, Synthesis, and Evaluation of New Selective NM23-H2 Binders as c-MYC Transcription Inhibitors via Disruption of the NM23-H2/G-Quadruplex Interaction” (J Med Chem, 2017)
